Reference: ChEMBL document CHEMBL1139946, “1-Aryl-4,6-dihydropyrazolo[4,3-d][1]benzazepin-5(1H)-ones: a new class of antiproliferative agents with selectivity for human leukemia and breast cancer cell lines” (Eur J Med Chem, 2007)

Tests used:
MCF7 = experiment: Antiproliferative activity against human MCF7 cells at 100 uM after 48 hrs relative to control; assay type: functional; details: MCF7, 48 h
Outline: (§1)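 NCI three-cell-line prescreen (MCF7 breast, NCI-H460 non-small cell lung, SF-268 CNS). Cells inoculated and preincubated in microtiter plates, then exposed to test agent at 10^-4 M for 48 h. Alamar blue end-point read-out. Growth of treated cells expressed as percent of untreated control cells.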

NCI-H460 = experiment: Antiproliferative activity against human NCI-H460 cells at 100 uM after 48 hrs relative to control; assay type: functional; details: NCI-H460, 48 h; outline: as §1
SF-268 = experiment: Antiproliferative activity against human SF268 cells at 100 uM after 48 hrs relative to control; assay type: functional; details: SF-268, 48 h; outline: as §1
[1] = molecular target: T1, Ephrin type-B receptor 4 (Homo sapiens) (UniProt P54760); experiment: Inhibition of EphB4 at 10 uM
T1 sequence (whole entry): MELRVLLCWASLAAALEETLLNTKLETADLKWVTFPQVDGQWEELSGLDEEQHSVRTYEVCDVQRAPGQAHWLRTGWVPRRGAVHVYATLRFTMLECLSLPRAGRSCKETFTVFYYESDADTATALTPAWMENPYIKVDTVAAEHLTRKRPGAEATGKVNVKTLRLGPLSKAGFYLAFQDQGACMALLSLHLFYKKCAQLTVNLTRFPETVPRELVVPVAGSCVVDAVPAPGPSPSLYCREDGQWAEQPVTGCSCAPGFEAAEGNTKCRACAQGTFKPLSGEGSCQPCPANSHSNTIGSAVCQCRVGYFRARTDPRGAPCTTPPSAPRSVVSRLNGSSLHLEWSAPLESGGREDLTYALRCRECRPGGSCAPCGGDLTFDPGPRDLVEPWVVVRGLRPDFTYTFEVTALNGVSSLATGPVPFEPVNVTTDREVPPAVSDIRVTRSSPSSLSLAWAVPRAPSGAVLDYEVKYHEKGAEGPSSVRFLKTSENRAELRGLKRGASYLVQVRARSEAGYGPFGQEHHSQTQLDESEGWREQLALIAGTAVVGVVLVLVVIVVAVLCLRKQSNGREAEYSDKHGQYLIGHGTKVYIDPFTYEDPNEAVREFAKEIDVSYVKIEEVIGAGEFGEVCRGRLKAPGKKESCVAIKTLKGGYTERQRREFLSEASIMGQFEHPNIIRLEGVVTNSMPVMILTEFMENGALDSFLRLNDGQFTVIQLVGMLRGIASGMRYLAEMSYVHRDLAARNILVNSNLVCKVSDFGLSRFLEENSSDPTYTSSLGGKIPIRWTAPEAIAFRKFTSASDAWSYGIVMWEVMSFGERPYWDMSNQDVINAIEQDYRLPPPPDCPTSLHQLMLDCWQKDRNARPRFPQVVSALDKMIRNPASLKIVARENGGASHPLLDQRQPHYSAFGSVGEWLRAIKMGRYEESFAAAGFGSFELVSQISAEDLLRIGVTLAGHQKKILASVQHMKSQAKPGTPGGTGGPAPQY

[2] = molecular target: Focal adhesion kinase 1 (Homo sapiens) (UniProt Q05397); experiment: Inhibition of FAK at 10 uM
[3] = molecular target: Insulin-like growth factor 1 receptor (Homo sapiens) (UniProt P08069); experiment: Inhibition of IGF1R at 10 uM
[4] = molecular target: Proto-oncogene tyrosine-protein kinase Src (Homo sapiens) (UniProt P12931); experiment: Inhibition of SRC at 10 uM
[5] = molecular target: Hepatocyte growth factor receptor (Homo sapiens) (UniProt P08581); experiment: Inhibition of MET at 10 uM
[6] = molecular target: Vascular endothelial growth factor receptor 2 (Homo sapiens) (UniProt P35968); experiment: Inhibition of VEGFR2 at 10 uM
[7] = molecular target: Vascular endothelial growth factor receptor 3 (Homo sapiens, UniProt P35916); experiment: Inhibition of VEGFR3 at 10 uM
[8] = molecular target: RAC-alpha serine/threonine-protein kinase (Homo sapiens) (UniProt P31749); experiment: Inhibition of AKT1 at 10 uM
[9] = molecular target: T2, Aurora kinase A (Homo sapiens) (UniProt O14965); experiment: Inhibition of aurora A at 10 uM
T2 sequence (whole entry): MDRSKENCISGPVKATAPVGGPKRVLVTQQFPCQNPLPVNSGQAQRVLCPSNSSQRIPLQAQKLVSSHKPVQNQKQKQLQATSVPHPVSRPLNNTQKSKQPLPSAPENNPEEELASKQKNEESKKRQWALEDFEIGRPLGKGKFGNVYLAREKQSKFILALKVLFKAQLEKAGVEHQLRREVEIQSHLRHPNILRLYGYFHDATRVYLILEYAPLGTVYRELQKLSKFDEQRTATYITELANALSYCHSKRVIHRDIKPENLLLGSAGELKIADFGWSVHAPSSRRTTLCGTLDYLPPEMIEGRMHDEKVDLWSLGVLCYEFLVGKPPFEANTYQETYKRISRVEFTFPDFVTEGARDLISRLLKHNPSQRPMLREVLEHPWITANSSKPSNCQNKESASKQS

[10] = molecular target: Aurora kinase B (Homo sapiens) (UniProt Q96GD4); experiment: Inhibition of aurora B at 10 uM
Homo sapiens [11] = species: Homo sapiens; experiment: Inhibition of CDK4/cyclinD1 at 10 uM
Homo sapiens [12] = species: Homo sapiens; experiment: Inhibition of CK2-alpha1 at 10 uM
[13] = molecular target: Serine/threonine-protein kinase PLK1 (Homo sapiens) (UniProt P53350); experiment: Inhibition of PLK1 at 10 uM
[14] = molecular target: Angiopoietin-1 receptor (Homo sapiens) (UniProt Q02763); experiment: Inhibition of TIE2 at 10 uM
[15] = molecular target: Receptor-type tyrosine-protein kinase FLT3 (Homo sapiens) (UniProt P36888); experiment: Inhibition of FLT3 at 10 uM
[16] = molecular target: Platelet-derived growth factor receptor beta (Homo sapiens) (UniProt P09619); experiment: Inhibition of PDGFRbeta at 10 uM
[17] = molecular target: Serine/threonine-protein kinase PAK 4 (Homo sapiens) (UniProt O96013); experiment: Inhibition of PAK4 at 10 uM

Sequence of Hepatocyte growth factor receptor (Homo sapiens) (P08581 whole entry): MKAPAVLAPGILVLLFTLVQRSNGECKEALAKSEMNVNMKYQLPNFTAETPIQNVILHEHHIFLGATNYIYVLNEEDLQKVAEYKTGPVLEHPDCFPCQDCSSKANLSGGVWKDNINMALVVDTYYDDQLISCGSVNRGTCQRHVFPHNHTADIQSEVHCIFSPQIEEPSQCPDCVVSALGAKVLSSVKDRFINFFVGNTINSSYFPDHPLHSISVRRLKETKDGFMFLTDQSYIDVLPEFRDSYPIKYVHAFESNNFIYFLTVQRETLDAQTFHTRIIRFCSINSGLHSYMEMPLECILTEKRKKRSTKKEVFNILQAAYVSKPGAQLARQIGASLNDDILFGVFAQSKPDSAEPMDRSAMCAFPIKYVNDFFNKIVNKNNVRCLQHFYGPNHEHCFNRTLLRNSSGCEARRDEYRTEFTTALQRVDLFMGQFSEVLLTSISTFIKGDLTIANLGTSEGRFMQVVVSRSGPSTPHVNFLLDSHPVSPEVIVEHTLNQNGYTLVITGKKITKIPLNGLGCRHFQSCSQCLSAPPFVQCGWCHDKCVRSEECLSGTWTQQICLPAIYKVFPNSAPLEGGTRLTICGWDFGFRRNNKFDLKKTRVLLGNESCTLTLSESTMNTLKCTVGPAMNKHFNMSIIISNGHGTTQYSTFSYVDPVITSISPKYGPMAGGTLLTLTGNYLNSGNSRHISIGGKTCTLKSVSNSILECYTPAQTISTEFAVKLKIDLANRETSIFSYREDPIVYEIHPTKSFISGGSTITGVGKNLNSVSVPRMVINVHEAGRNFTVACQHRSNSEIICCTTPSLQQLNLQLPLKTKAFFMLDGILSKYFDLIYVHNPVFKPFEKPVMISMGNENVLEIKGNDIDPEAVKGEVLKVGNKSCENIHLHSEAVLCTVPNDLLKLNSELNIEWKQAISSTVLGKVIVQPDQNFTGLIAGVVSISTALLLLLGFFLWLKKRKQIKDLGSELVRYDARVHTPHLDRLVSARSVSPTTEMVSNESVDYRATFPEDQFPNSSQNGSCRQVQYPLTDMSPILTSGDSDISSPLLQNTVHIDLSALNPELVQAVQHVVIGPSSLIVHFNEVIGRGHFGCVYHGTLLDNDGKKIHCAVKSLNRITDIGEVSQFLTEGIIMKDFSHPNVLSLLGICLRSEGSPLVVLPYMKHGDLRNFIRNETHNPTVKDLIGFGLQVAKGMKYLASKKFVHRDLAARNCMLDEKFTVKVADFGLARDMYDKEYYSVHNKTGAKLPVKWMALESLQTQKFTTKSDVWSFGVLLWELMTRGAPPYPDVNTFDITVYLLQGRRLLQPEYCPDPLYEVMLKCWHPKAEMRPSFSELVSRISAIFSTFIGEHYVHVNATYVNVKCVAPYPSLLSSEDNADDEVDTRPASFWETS
Sequence of Vascular endothelial growth factor receptor 3 (P35916 whole entry): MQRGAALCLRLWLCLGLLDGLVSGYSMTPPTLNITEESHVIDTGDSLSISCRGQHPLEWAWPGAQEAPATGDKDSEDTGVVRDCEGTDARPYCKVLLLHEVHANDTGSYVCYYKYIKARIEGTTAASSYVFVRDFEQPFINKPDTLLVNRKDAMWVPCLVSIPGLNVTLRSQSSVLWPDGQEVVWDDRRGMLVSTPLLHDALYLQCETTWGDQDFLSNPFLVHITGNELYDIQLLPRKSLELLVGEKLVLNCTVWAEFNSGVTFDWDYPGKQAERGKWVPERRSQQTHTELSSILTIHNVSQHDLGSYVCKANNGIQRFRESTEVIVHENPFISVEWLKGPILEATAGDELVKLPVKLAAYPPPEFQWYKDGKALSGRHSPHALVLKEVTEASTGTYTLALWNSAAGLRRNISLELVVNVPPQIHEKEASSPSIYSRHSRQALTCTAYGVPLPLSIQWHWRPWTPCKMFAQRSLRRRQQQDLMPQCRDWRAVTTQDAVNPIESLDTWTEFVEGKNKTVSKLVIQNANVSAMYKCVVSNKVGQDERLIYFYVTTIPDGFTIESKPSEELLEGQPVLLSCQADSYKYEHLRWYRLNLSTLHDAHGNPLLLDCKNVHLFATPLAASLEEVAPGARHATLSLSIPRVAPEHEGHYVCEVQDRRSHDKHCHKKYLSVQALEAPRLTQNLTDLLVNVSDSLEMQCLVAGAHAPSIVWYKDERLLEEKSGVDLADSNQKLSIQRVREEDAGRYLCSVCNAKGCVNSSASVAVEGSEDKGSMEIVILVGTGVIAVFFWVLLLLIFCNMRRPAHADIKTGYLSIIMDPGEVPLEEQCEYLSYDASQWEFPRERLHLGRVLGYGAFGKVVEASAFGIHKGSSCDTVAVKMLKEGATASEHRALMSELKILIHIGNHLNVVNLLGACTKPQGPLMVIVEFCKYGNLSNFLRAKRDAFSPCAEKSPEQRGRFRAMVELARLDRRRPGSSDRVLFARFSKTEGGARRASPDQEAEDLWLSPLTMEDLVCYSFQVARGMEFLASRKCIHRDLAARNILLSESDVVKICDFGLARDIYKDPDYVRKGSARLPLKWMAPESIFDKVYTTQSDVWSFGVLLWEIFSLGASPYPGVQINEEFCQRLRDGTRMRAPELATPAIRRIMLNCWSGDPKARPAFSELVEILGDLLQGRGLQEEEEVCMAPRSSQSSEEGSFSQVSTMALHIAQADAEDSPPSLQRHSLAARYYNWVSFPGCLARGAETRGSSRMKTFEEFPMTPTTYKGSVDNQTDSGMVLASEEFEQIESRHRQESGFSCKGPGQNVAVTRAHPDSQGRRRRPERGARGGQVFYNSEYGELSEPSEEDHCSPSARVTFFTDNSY
Sequence of Aurora kinase B (Homo sapiens) (Q96GD4 whole entry): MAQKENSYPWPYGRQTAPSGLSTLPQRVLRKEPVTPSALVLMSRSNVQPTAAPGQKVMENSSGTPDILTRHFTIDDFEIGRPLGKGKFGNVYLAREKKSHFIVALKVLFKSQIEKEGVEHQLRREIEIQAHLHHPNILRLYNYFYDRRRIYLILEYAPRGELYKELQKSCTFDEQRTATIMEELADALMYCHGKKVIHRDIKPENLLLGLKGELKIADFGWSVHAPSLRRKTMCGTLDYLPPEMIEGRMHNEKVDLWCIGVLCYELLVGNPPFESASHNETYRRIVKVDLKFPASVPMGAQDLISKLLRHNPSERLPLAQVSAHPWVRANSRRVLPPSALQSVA
Sequence of Proto-oncogene tyrosine-protein kinase Src (Homo sapiens) (P12931 2-536 limits assumed): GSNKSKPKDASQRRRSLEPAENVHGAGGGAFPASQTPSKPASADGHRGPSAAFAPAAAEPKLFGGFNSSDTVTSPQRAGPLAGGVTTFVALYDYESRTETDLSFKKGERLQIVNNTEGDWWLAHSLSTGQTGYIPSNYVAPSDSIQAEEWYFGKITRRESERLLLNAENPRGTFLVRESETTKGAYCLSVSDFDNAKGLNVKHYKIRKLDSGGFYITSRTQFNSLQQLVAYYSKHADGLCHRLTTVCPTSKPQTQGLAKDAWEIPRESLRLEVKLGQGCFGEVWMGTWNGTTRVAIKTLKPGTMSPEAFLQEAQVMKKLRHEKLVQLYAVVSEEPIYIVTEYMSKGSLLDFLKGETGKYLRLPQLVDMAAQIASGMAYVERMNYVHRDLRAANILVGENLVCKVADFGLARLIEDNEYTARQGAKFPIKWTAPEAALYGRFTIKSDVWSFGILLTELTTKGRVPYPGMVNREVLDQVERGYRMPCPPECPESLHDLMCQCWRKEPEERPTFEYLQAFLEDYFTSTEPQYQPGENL
Sequence of Angiopoietin-1 receptor (Homo sapiens) (Q02763 whole entry): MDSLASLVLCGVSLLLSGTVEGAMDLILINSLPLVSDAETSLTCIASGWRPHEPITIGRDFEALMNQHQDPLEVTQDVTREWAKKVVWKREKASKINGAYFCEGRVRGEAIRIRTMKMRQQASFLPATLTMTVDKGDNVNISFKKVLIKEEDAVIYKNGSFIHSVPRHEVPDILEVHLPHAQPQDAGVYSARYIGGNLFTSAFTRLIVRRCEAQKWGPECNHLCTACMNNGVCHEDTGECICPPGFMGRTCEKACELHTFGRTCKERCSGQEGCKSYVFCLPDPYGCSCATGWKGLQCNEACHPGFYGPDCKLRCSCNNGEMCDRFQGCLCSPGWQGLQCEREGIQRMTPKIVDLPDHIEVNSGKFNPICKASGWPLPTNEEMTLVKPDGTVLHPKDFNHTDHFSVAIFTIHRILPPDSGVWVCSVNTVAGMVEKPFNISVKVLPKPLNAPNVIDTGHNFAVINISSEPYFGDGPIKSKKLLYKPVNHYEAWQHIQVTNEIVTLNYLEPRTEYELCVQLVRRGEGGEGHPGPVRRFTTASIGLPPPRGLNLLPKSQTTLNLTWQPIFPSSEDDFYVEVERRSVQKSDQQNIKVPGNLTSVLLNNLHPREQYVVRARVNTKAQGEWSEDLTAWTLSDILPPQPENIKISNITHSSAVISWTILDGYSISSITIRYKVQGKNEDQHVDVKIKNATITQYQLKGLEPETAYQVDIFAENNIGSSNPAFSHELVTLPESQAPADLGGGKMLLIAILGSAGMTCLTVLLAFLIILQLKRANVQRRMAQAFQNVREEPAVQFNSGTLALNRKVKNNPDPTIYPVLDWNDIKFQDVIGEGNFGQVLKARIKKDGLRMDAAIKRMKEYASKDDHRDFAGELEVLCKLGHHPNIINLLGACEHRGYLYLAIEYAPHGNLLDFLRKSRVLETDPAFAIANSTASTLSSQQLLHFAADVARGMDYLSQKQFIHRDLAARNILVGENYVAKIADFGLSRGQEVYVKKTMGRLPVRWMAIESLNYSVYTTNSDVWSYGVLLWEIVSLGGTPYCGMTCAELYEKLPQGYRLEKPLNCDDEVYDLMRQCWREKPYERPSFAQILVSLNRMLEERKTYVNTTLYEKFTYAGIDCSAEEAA

inhibition [1] [%]	inhibition [2] [%]	inhibition [3] [%]	inhibition [4] [%]	inhibition [5] [%]	inhibition [6] [%]	inhibition [7] [%]	inhibition [8] [%]	inhibition [9] [%]	inhibition [10] [%]	inhibition (Homo sapiens [11]) [%]	inhibition (Homo sapiens [12]) [%]	inhibition [13] [%]	inhibition [14] [%]	inhibition [15] [%]	inhibition [16] [%]	inhibition [17] [%]	SMILES	growth, % of control at 100 µM (MCF7) [%]	growth, % of control at 100 µM (NCI-H460) [%]	growth, % of control at 100 µM (SF-268) [%]
< 40	< 40	< 40	< 40	< 40	< 40	< 40	< 40	< 40	< 40	< 40	< 40	< 40	< 40	< 40	< 40	< 40	O=C1Cc2cnn(-c3ccccc3Cl)c2-c2ccccc2N1	66	53	71
< 40	< 40	< 40	< 40	< 40	< 40	< 40	< 40	< 40	< 40	< 40	< 40	< 40	< 40	< 40	< 40	< 40	O=C1Cc2cnn(-c3cc(Cl)cc(Cl)c3)c2-c2ccccc2N1	40	21	62
< 40	< 40	< 40	< 40	< 40	< 40	< 40	< 40	< 40	< 40	< 40	< 40	< 40	< 40	< 40	< 40	< 40	COc1ccc(-n2ncc3c2-c2ccccc2NC(=O)C3)cc1	60	26	88
< 40	< 40	< 40	< 40	< 40	< 40	< 40	< 40	< 40	< 40	< 40	< 40	< 40	< 40	< 40	< 40	< 40	O=C1Cc2cnn(-c3ccccc3F)c2-c2ccccc2N1	66	49	98
< 40	< 40	< 40	< 40	< 40	< 40	< 40	< 40	< 40	< 40	< 40	< 40	< 40	< 40	< 40	< 40	< 40	O=C1Cc2cnn(-c3ccccc3Br)c2-c2ccccc2N1	69	44	87
